Shown are actives, neighbours in structure and some others; about 2.3% of the full set was active somewhere.
LGR2 antag = Drosophila LGR2 receptor signaling inhibition | HEK293 LGR2, CRE-luciferase, bursicon-stimulated, 4 h | inhibition, % at 9.99 µM | 380,000 compounds, 0.35% hits;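 active = drop in luminescence signal, shown as inhibition above about 50% in the replicate tests, limit read from the data, passing the limit was not always enough; inconclusive = probably only some replicates passing the limit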;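 note: agonist challenge used bursicon conditioned medium at about half maximal strength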
TWEAK Fn14 block = inhibitors of TWEAK-Fn14 interaction signaling. 360,000 compounds, 2% hits. TWEAK-stimulated Fn14 reporter cells, luciferase luminescence, 8 h. inhibition, % at 10 µM. AID 1159606; in the data active = inhibition above about 50%
EWS-Fli block = EWS/Fli transcriptional activity inhibition | AID 651661 | inhibition, % at 12.6 µM | A673 NR0B1-luciferase reporter, viability-normalised | 350,000 compounds, 0.67% hits;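 active = mean inhibition of at least 50% after viability correction, with every replicate also passing that limit; inconclusive = mean reaches 50% but only one of two replicates passes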;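 note: firefly luciferase signal divided by Alamar Blue viability fluorescence both relative to DMSO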
FN deposition inh = fibronectin deposition inhibition. AH1F fibroblasts, Alexa488-fibronectin deposition fluorescence, overnight. inhibition, % at 12.6 µM. 350,000 compounds, 0.086% hits. AID 743247;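 active = mean inhibition across replicates of 30% or more, regardless of how many single replicates reach that level; inconclusive = mean under 30% yet at least half of replicates reach 30%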;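 note: positive control wells lacked labelled fibronectin entirely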
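Assay system: AH1F fibroblasts assembling fluorescent fibronectin matrix; Amount: 10000 AH1F cells per well; Buffer or medium: DMEM, 2% serum; Probe or stimulus: Alexa488-fibronectin, 24 nM final in well; Doses: single compound dose, delivered by pin transfer; Incubation: 1 h adhesion, overnight exposure; Measured by: fluorescence 485/525 nm; Read-out: fibronectin deposition inhibition.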
XiGFP reactiv = activators of X-chromosome reactivation in mouse fibroblasts; XiGFP mouse fibroblasts, % GFP-positive cells imaging, 3 d; cells co-treated with 5-aza-dC sensitizer; scaled so ellipticine positive control = 100%; activation, % at 7.58 µM; 360,000 compounds, 0.055% hits; AID 743238;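 active = mean normalized replicate activation at least 10% and every replicate at or above 10%; inconclusive = only one of the two criteria met; inactive = mean below 10% and not all replicates reach 10%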;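 note: 0% = median of on-plate neutral control wells and 100% = ellipticine 6 µM median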
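Schedule: 3 d treatment, 15 min room-temperature fixation; system: 68-5-11 XiGFP fibroblast line; buffer or medium: DMEM plus 5-aza-dC sensitizer; control set: ellipticine 6 µM positive control; compound: one concentration, pinned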
TROY signal inh = TROY signaling inhibition; AID 1347056; 360,000 compounds, 0.98% hits; Q293 LMP1-TROYcd NF-kB luciferase reporter, 4 h; inhibition, % at 10 µM;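 active = compounds whose plate-normalised and pattern-corrected inhibition of the luciferase reporter signal at the single screening dose is 50% or more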
* hit, by the source's call; u = inconclusive; x = no result given.

SMILES	LGR2 antag	TWEAK Fn14 block	EWS-Fli block	FN deposition inh	XiGFP reactiv	TROY signal inh
CN1C[C@H](CNC(=O)OCc2ccccc2)C[C@@H]2c3cccc4c3c(cn4C)C[C@H]21	x	60.3*	5.5	-6.6	0.0	-1.2
COc1cccc(-c2ccc([C@@H]3[C@H](CO)N4CCCCN(C(=O)Cc5ccncc5)C[C@@H]34)cc2)c1	11.7	x	x	-3.9	0.0	x
CC1CC(C)(O)CC(C(O)CC2CC(=O)NC(=O)C2)C1=O (stereo not given)	101.9*	98.1*	46.4	10.1	1.7	79.8*
O=c1[nH]c(O)c(/C=C2/C=CC(c3cc(Cl)ccc3Cl)=N2)c(=O)[nH]1	-57.4	44.9	12.7	-0.4	0.0	84.5*
COc1ccc(-c2ccc([C@H]3[C@@H](CO)N4CCCCN(C(=O)Cc5ccccc5)C[C@@H]34)cc2)cc1	6.9	x	x	x	-0.1	x
CC1=C2C(=O)C3C(CC=C4CC(O)CCC43C)C2CCC12OC1CC(C)CNC1C2C (stereo not given)	-3.8	97.1*	6.7	-1.9	0.2	2.7
CN1C(=O)NC(=O)/C(=C\C=C\c2ccccc2[N+](=O)[O-])C1=O	-3.0	x	66.9*	-11.1	0.4	x
NC(Cc1ccc(Cl)cc1)c1csc(Nc2ncccn2)n1 (stereo not given)	u	57.9*	-2.0	7.8	0.1	13.9
Nc1ccc(CC(N)c2csc(Nc3ncccn3)n2)cc1 (stereo not given)	-12.3	-19.0	-41.4	4.6	0.1	-6.2
O=C(Cc1ccccc1)N1C[C@H]2[C@@H](c3ccccc31)[C@H](CO)N2Cc1ccccc1	13.5	x	8.1	x	0.4	x
CCOC(=O)[C@@H]1[C@@H]2NC(=S)N(C)[C@@]1(C)Oc1ccccc12	x	x	-7.1	x	x	x
N#Cc1ccc(-c2ccc([C@@H]3[C@H](CO)N4CCCCN(C(=O)Cc5ccccc5)C[C@@H]34)cc2)cc1	-8.8	x	9.6	x	0.0	x
CC1Oc2cc3c(-c4c(O)cc(O)c5c(O)c6c(cc45)OC(C)C(C)C6=O)c(O)cc(O)c3c(O)c2C(=O)C1C (stereo not given)	x	68.3*	x	x	x	12.5
COc1ccc(-[n+]2c(-c3ccccc3)cc(-c3ccc(C)cc3)cc2-c2ccccc2)cc1	28.4	60.5*	41.2	-1.3	0.2	49.0
CC=CC(C)=CC(C)C(=O)CC(O)CC1CC(=O)NC(=O)C1 (stereo not given)	17.0	2.9	-21.6	x	0.0	29.4
O=C(O)c1ccc(-[n+]2c(-c3ccccc3)cc(-c3ccccc3)cc2-c2ccccc2)cc1	-5.1	6.5	1.2	-1.3	-0.1	-5.7
COc1ccc(CC2C(=O)NC(C)C(=O)N(C)C3C(=O)N(C)C(Cc4ccc(O)c(c4)Oc4ccc(cc4)C3O)C(=O)NC(C)C(=O)NC(C)C(=O)N2C)cc1 (stereo not given)	98.9*	101.8*	43.9	20.2	0.0	86.8*
Cc1ccccc1-[n+]1c(-c2ccccc2)cc(-c2ccccc2)cc1-c1ccccc1	31.1	88.6*	42.5	5.8	0.1	63.3*
CCCCCn1c(NC(=O)c2ccco2)c(C(=O)OCC)c2nc3ccccc3nc21	x	81.1*	x	x	x	61.6*
COCCN1C(=O)/C(=C/c2c(OC)cc(OC)cc2OC)C(=O)N(c2ccccc2)C1=O	-1.8	69.9*	-0.9	-4.5	-0.6	12.9
O=C(O)[C@H]1[C@H](CO)[C@H]2Cn3c(ccc(-c4ccc(F)cc4)c3=O)[C@@H]1N2CC1CCCC1	-19.9	x	-3.3	0.9	0.0	x
CCN(CC)C(=O)Cn1cc(/C=C2\C(=O)NC(=O)N(c3ccccc3F)C2=O)c2ccccc21	13.4	65.9*	5.7	5.0	0.0	41.9
CCCOC(=O)c1ccc(-[n+]2c(-c3ccccc3)cc(-c3ccccc3)cc2-c2ccccc2)cc1	-4.7	61.8*	73.8*	5.6	0.7	24.4
O=C1NC(=O)C(=Cc2ccc(-c3ccc(Cl)cc3)o2)C(=O)N1	x	79.6*	x	x	x	55.6*
O=C(O)Cn1cc(/C=C2\C(=O)NC(=O)N(c3ccc(Cl)cc3)C2=O)c2ccccc21	0.2	-2.6	10.8	-6.9	0.1	-1.0
